Data on one compound can be found in ChEMBL document CHEMBL5030567, “Macrocyclic Inhibitors of HGF-Activating Serine Proteases Overcome Resistance to Receptor Tyrosine Kinase Inhibitors and Block Lung Cancer Progression” (J Med Chem, 2021).

Values after ≈ are worked out from the molar mass of the structure shown. Active and inactive are the calls of the source. No cut-off for these calls is given here.

The subject of one data set is NCI-H596. Put plainly: Antitumor activity against human NCI-H596 cells xenografted in hHGF knock in NSG mouse assessed as tumor growth inhibition at 20 mg/kg, ip administered daily for 14 to 16 days. To be noted: time 14-16 day. The class given is functional, organism-based.
A short description of data set [1]: Toxicity in hHGF knock in NSG mouse xenografted with human NCI-H596 cells at 20 mg/kg, ip administered daily for 14 to 16 days. The class given is organism-based. The conditions noted are these: in vivo, time 14-16 day.
Data set [2] is described as follows: Acute toxicity in NSG mouse at 10 to 50 mg/kg, ip administered for 7 days. Type of data set: organism-based. To be noted: in vivo, dose 10-50 mg/kg, time 7 day.
Data set [3] in a line: Plasma protein binding in mouse assessed as unbound fraction. The class given is ADME, cell-free.
Data set [4] can be described thus: Half life in mouse plasma at 20 mg/kg, ip. The class given is ADME, organism-based. To be noted: in vivo, 20 mg/kg.
In data set [5] the test system is HCC827. As to the kind of experiment: Inhibition of pro-HGF stimulated wound healing in human HCC827 cells preincubated for 30 mins followed by pro-HGF stimulation and measured after 24 hrs by crystal violet staining based assay. Type of data set: functional, cell-based. Summed up:
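HCC827 monolayers grown to confluence, serum-starved overnight, then scratched. Cells were pre-incubated 30 min with inhibitor (10 µM) and stimulated with HGF or pro-HGF for 24 h. Wells stained with crystal violet to score closure. n=3; one-way ANOVA versus pro-HGF alone.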

Data set [6] concerns HCC827. Put plainly: Cytotoxicity against human HCC827 cells assessed as reduction in cell viability at 0.1 to 1 uM after 72 hrs by crystal violet staining based assay. The conditions noted are these: dose 0.1-1 µM.
Data set [7] is described as follows: Toxicity in NSG mouse at 20 mg/kg, ip administered daily for 7 days. The class given is organism-based. The conditions noted are these: in vivo, time 7 day.
A short description of data set [8]: Toxicity in NSG mouse assessed as body weight loss at 10 to 50 mg/kg, ip administered for 7 days. The class given is organism-based. To be noted: in vivo, dose 10-50 mg/kg, time 7 day.
In data set [9] the target is T1, Hepatocyte growth factor activator serine protease (Homo sapiens) (UniProt Q04756).
T1 sequence (whole entry): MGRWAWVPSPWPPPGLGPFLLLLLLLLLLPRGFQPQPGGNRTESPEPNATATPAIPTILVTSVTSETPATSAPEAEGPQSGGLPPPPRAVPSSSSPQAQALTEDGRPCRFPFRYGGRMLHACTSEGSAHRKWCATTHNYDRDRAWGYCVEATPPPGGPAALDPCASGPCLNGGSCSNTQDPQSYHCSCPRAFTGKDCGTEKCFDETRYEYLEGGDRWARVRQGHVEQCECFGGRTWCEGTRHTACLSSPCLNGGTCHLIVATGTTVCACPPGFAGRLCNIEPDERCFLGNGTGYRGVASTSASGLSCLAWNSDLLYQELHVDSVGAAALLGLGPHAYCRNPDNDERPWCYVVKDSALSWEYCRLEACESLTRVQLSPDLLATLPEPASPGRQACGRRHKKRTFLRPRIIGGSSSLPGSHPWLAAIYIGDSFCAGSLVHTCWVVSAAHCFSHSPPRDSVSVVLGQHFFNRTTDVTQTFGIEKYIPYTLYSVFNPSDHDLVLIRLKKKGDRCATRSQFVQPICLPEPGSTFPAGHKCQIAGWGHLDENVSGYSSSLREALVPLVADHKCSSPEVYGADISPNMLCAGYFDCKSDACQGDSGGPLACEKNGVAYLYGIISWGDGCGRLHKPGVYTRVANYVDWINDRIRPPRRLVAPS
Put plainly: Inhibition of recombinant human HGFA serine protease domain mediated pro-HGF activation preincubated for 30 mins followed by pro-HGF addition and measured after 1 hr by immunoblotting analysis. The essentials:
(§1)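 Recombinant pro-HGF (10 ng) incubated one hour with matriptase (1 nM), hepsin (10 nM) or HGFA (5 nM), with or without inhibitor. Processing detected by immunoblot with a polyclonal antibody recognizing pro-HGF and the HGF alpha and beta chains; active HGF served as positive control.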

Data set [10] deals with T2, Suppressor of tumorigenicity 14 protein (Homo sapiens, UniProt Q9Y5Y6).
T2 sequence (Q9Y5Y6 whole entry): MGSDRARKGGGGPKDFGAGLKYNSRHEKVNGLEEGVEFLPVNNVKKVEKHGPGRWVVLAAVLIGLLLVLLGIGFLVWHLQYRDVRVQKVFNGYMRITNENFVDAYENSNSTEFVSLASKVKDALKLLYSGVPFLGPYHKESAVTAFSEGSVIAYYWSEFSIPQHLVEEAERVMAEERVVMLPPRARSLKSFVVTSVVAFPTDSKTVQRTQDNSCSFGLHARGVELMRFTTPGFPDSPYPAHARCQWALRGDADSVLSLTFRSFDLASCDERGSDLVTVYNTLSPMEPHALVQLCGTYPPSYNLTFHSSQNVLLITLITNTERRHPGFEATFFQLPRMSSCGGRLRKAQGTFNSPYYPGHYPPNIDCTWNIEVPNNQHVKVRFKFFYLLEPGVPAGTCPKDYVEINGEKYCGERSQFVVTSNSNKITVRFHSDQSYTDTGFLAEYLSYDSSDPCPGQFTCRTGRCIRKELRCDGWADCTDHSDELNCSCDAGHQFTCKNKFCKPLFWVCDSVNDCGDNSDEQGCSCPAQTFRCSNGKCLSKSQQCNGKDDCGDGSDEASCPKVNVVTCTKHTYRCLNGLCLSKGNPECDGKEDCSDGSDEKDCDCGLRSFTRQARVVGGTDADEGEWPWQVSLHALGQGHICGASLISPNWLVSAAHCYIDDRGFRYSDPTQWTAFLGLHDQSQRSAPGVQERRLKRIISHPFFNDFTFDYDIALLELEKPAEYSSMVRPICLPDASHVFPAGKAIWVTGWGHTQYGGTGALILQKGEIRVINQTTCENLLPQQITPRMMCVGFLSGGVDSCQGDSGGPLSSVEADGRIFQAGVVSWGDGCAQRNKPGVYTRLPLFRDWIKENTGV
Put plainly: Inhibition of recombinant human N-terminal met-His6-tagged matriptase catalytic domain (Gly596 to Val855 residues) expressed in Escherichia coli using Boc-QAR-AMC as substrate preincubated for 30 mins followed by substrate addition by fluorescence based assay. Summed up: (§2)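 Inhibitor in 11-point serial dilution (0-20 µM final, 2% DMSO) pre-incubated 30 min at room temperature with enzyme in TNC buffer (25 mM Tris, 150 mM NaCl, 5 mM CaCl2, 0.01% Triton X-100, pH 8). […] Hepsin activated beforehand 24 h at 37°C. Fluorescence ex 380/em 460 nm kinetic; four-parameter fit of velocities; mean of three experiments.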

For data set [11], the target named is T3, Serine protease hepsin (Homo sapiens, UniProt P05981). Put plainly: Inhibition of recombinant human C-terminal 10-His tagged hepsin (Arg45 to Leu417) expressed in mouse myeloma cells using Boc-QAR-AMC as substrate preincubated for 30 mins followed by substrate addition by fluorescence based assay. The class given is single protein. The essentials:
as §2

Data set [12] concerns the target T3, Serine protease hepsin. As to the kind of experiment: Inhibition of recombinant human C-terminal 10-His tagged hepsin (Arg45 to Leu417) expressed in mouse myeloma cells mediated pro-HGF activation preincubated for 30 mins followed by pro-HGF addition and measured after 1 hr by immunoblotting analysis. The essentials: as §1
Data set [13] in a line: Stability in mouse liver microsomes assessed as half life. Type of data set: ADME, Microsome.
The subject of data set [14] is HCC827. Put plainly: Cytotoxicity against human HCC827 cells assessed as reduction in cell viability at 0.1 to 1 uM after 72 hrs in presence of pro-HGF by crystal violet staining based assay. The conditions noted are these: dose 0.1-1 µM.
Data set [15] is described as follows: Stability in human plasma assessed as half life. The class given is ADME, cell-free.
Data set [16] in a line: Stability in human liver microsomes assessed as half life. Type of data set: ADME, Microsome.
A short description of data set [17]: Stability in mouse plasma assessed as half life. The class given is ADME, cell-free.
The target of data set [18] is T4, Suppressor of tumorigenicity 14 protein (Homo sapiens) (UniProt Q9Y5Y6).
T4 sequence (whole entry): T2 sequence (Q9Y5Y6 whole entry)
As to the kind of experiment: Inhibition of recombinant human N-terminal met-His6-tagged matriptase catalytic domain (Gly596 to Val855 residues) expressed in Escherichia coli mediated pro-HGF activation preincubated for 30 mins followed by pro-HGF addition and measured after 1 hr by immunoblotting analysis. Summed up: as §1

The nature of data set [19]: Solubility of compound at pH 7.4. Type of data set: physicochemical. To be noted: buffer.
The test system of another data set is EBC-1. Put plainly: Cytotoxicity against human EBC-1 cells assessed as reduction in cell viability preincubated with compound and pro-HGF for 24 hrs followed by JNJ-38877605 addition and measured after 48 hrs by CellTiter-Glo assay. Type of data set: functional, cell-based. The conditions noted are these: time 72.0 hrs. The essentials: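 EBC-1 cells pre-incubated 24 h with pro-HGF (100 ng/ml) with or without compound (1 µM), then given MET kinase inhibitor JNJ-38877605 (25 nM). Viability read by CellTiter-Glo after 48 h. Means±S.E.M., n=3; one-way ANOVA with Dunnett's test.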

T3 sequence (P05981 1-162 limits assumed): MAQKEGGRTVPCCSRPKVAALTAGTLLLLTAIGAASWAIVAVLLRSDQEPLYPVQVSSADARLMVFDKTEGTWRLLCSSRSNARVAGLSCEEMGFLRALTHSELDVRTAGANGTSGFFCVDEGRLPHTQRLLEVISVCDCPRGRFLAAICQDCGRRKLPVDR
T3 sequence (P05981 163-417 limits assumed): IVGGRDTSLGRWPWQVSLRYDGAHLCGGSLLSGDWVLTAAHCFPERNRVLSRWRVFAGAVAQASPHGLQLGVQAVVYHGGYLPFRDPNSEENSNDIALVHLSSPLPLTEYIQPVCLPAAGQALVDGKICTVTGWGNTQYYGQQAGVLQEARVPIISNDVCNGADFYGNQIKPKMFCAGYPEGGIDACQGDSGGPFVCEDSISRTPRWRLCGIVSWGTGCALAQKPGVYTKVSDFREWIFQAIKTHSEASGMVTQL

For the compound `CC(=O)N[C@H]1CC(=O)NCCCC[C@@H](C(=O)N[C@@H](CCCNC(=N)N)C(=O)c2nc3ccccc3s2)NC(=O)[C@H](CC(C)C)NC1=O`, the outcome in the data set with NCI-H596, in the data set with HCC827 [14] and in the data set with EBC-1 was Active. The Activity result in data set [1], in data set [2], in data set [7] and in data set [8] was “Non-Toxic” in each case. Moreover, the fraction unbound in data set [3] turned out to be 0.286. In addition, the t1/2 in [4] was 8.7 h; in data set [13], above 2.42 h; in [15], above 4.82 h; in data set [16] it was above 2.42 h; in [17], 3.7 h. Moreover, the inhibition result (with HCC827 [5]; at Serine protease hepsin [12]; in [18]) was “Active” in each case. The result with HCC827 [6] was inactive. Moreover, the inhibition result in [9] is “inactive”. The figures for the IC50 (in data set [10]; on Serine protease hepsin [11]) were 2.2 nM and 11 nM, respectively. This compound also registered a solubility in data set [19] of 11 µM (≈ 7.39 µg/mL).
